Experimental data published in ChEMBL document CHEMBL3091412, “Discovery of an irreversible HCV NS5B polymerase inhibitor” (Bioorg Med Chem Lett, 2013).

Assays:
[1] = system: Hepatitis C virus; test: Antiviral activity against HCV Con1 in eplicon cells after 3 days by RT-PCR analysis; assay type: functional, organism-based, Hepacivirus hominis; details: isolate Con1, 72 h
Outline: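 HCV 1b-Con1 replicon cells seeded at 5000 cells/well one day before treatment; inhibitor in DMSO added as 10 serial twofold dilutions in duplicate (final 0.5% DMSO, 5% FBS). Harvested 3 days post dosing; replicon RNA quantified by real-time RT-PCR (Taqman), GAPDH RNA as endogenous control; EC50 calculated.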

[2] = Irreversible inhibition of HCV1b NS5B delta21 polymerase by radiolabeled nucleotide incorporation assay; parameters: species or system Hepatitis C virus subtype 1b
[3] = biological target: T1, Cytochrome P450 1A2 (Homo sapiens, UniProt P05177); test: Inhibition of CYP1A2 in human liver microsomes measured after concurrent incubation; assay type: ADME
T1 sequence (P05177 whole entry): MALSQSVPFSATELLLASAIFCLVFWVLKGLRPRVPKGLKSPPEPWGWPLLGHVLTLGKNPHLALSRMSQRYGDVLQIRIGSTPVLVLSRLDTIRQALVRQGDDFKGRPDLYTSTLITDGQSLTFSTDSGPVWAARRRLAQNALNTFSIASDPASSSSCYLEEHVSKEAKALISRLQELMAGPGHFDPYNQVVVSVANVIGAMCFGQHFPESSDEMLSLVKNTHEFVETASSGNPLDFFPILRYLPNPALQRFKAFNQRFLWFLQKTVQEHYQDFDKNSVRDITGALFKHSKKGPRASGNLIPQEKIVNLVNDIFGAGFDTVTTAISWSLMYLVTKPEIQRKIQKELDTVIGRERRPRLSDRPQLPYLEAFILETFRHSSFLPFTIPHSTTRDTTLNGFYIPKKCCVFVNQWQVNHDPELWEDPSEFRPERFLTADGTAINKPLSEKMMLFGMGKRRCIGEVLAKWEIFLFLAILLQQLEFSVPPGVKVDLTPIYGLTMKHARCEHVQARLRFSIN
Outline: (§1)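 Human liver microsomes; CYP inhibition measured with compound added concurrently or after pre-incubation; concentration inhibiting 50% of enzyme activity determined.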

[4] = biological target: T2, Cytochrome P450 2C8 (Homo sapiens, UniProt P10632); test: Inhibition of CYP2C8 in human liver microsomes measured after compound pre-incubation; assay type: ADME; outline: as §1
T2 sequence (P10632 whole entry): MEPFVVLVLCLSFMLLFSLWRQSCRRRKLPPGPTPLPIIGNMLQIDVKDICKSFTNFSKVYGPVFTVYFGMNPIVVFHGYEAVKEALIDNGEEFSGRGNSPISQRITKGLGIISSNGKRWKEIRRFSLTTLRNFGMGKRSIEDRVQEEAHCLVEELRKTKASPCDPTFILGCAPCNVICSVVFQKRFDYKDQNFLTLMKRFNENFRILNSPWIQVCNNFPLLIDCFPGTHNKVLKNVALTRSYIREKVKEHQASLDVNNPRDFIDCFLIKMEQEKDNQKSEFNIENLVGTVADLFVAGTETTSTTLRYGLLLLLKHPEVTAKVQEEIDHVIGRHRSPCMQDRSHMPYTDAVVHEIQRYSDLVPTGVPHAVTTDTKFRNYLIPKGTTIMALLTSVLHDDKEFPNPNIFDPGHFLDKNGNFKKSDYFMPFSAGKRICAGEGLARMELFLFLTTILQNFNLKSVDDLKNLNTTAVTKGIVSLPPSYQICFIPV

[5] = system: Salmonella typhimurium; test: Induction of mutagenicity in Salmonella Typhimurium TA 100 by mini-Ames assay; assay type: toxicity, organism-based; details: salmonella enterica subsp. enterica serovar typhimurium
Outline: (§2)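 Mini-Ames mutagenicity test against Salmonella strains TA 97a, TA 100 and TA 102.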

[6] = biological target: T3, Cytochrome P450 2C19 (Homo sapiens, UniProt P33261); test: Inhibition of […] in human liver microsomes measured after concurrent incubation; assay type: ADME
[7] = Cmax in fed Sprague-Dawley rat at 500 mg/kg, po; assay type: ADME, organism-based; parameters: dose 500 mg/kg, route oral; details: in vivo
Outline: (§3)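 Given orally as crystalline sodium salt to fed male Sprague Dawley rats (30–500 mg/kg) or fed male Cynomolgus monkeys (10–100 mg/kg) to assess dose exposure; plasma AUC and Cmax determined.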

[8] = Drug excretion in cynomolgus monkey bile assessed as parent compound administered as single oral dose; assay type: ADME, Macaca fascicularis; details: read-out: Drug excretion
Outline: (§4)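 Radiolabeled [3H] compound given as single oral dose to monkey; bile and urine excretion and metabolites profiled, including parent fraction in bile and glutathione or sulfate conjugates.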

[9] = AUC in fed cynomolgus monkey at 10 mg/kg, po; assay type: ADME, organism-based, Macaca fascicularis; parameters: dose 10 mg/kg, route oral; details: plasma; outline: as §3
[10] = biological target: T4, Cytochrome P450 2D4 (Rattus norvegicus, UniProt Q64680); test: Inhibition of rat CYP2D4 measured after compound pre-incubation; assay type: ADME
T4 sequence (Q64680 whole entry): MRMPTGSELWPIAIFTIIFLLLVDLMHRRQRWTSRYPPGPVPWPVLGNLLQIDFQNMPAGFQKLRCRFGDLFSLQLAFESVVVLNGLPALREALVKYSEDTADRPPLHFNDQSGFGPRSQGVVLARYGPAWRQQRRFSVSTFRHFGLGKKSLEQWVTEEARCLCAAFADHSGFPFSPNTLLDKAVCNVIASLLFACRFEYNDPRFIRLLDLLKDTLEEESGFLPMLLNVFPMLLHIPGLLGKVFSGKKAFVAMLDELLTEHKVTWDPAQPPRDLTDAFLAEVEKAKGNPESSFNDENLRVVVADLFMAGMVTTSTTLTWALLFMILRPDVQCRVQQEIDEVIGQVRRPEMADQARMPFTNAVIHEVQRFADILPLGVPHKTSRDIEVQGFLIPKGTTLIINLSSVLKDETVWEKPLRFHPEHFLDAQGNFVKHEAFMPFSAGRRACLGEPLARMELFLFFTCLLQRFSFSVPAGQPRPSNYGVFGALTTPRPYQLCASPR

[11] = biological target: T5, Cytochrome P450 3A4 (Homo sapiens, UniProt P08684); test: Inhibition of CYP3A4 in human liver microsomes measured after compound pre-incubation; assay type: ADME; outline: as §1
[12] = AUC in fed Sprague-Dawley rat at 250 mg/kg, po; assay type: ADME, organism-based; parameters: dose 250 mg/kg, route oral; details: plasma; outline: as §3
[13] = Cmax in fed Sprague-Dawley rat at 30 mg/kg, po; assay type: ADME, organism-based; parameters: dose 30 mg/kg, route oral; details: in vivo; outline: as §3
[14] = system: Rattus norvegicus; test: Toxicity in rat assessed as soft and mucoid stool at 1000 to 2000 mg/kg measured up to 1 day; assay type: organism-based; parameters: dose 1000-2000 mg/kg; details: in vivo, 24 h
Outline: (§5)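 Single-dose rat toxicity study with dose groups of 250, 500, 1000 and 2000 mg/kg. Animals were monitored for clinical signs of toxicity, including stool appearance, and for mortality.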

[15] = Cmax in fed cynomolgus monkey at 10 mg/kg, po; assay type: ADME, organism-based, Macaca fascicularis; parameters: dose 10 mg/kg, route oral; details: in vivo; outline: as §3
[16] = biological target: T2, Cytochrome P450 2C8; test: Inhibition of CYP2C8 in human liver microsomes measured after concurrent incubation; assay type: ADME; outline: as §1
[17] = Cmax in fed cynomolgus monkey at 30 mg/kg, po; assay type: ADME, organism-based, Macaca fascicularis; parameters: dose 30 mg/kg, route oral; details: in vivo; outline: as §3
[18] = biological target: T6, Cytochrome P450 2D6 (Homo sapiens, UniProt P10635); test: Inhibition of CYP2D6 in human liver microsomes measured after compound pre-incubation; assay type: ADME; outline: as §1
[19] = AUC in fed Sprague-Dawley rat at 30 mg/kg, po; assay type: ADME, organism-based; parameters: dose 30 mg/kg, route oral; details: plasma; outline: as §3
[20] = system: Cynomolgus monkey; test: Drug metabolism in cynomolgus monkey assessed as glutathione conjugate formation administered as single oral dose; assay type: ADME, organism-based, Macaca fascicularis; details: in vivo; outline: as §4
[21] = Cmax in fed Sprague-Dawley rat at 250 mg/kg, po; assay type: ADME, organism-based; parameters: dose 250 mg/kg, route oral; details: in vivo; outline: as §3
[22] = AUC in fed cynomolgus monkey at 30 mg/kg, po; assay type: ADME, organism-based, Macaca fascicularis; parameters: dose 30 mg/kg, route oral; details: plasma; outline: as §3
[23] = biological target: T4, Cytochrome P450 2D4; test: Inhibition of rat CYP2D4 measured after concurrent incubation; assay type: ADME
[24] = biological target: T7, Cytochrome P450 2C9 (Homo sapiens, UniProt P11712); test: Inhibition of CYP2C9 in human liver microsomes measured after concurrent incubation; assay type: ADME; outline: as §1
[25] = system: Salmonella typhimurium; test: Induction of mutagenicity in Salmonella Typhimurium TA 102 by mini-Ames assay; assay type: toxicity, organism-based; details: salmonella enterica subsp. enterica serovar typhimurium; outline: as §2
[26] = biological target: T1, Cytochrome P450 1A2; test: Inhibition of CYP1A2 in human liver microsomes measured after compound pre-incubation; assay type: ADME; outline: as §1
[27] = system: Rattus norvegicus; test: Toxicity in rat assessed as mortality at 250 to 2000 mg/kg measured up to 1 day; assay type: organism-based; parameters: dose 250-2000 mg/kg; details: in vivo, 24 h; outline: as §5
[28] = AUC in fed Sprague-Dawley rat at 500 mg/kg, po; assay type: ADME, organism-based; parameters: dose 500 mg/kg, route oral; details: plasma; outline: as §3
[29] = Cmax in fed cynomolgus monkey at 100 mg/kg, po; assay type: ADME, organism-based, Macaca fascicularis; parameters: dose 100 mg/kg, route oral; details: in vivo; outline: as §3
[30] = biological target: T7, Cytochrome P450 2C9; test: Inhibition of CYP2C9 in human liver microsomes measured after compound pre-incubation; assay type: ADME; outline: as §1
[31] = AUC in fed cynomolgus monkey at 100 mg/kg, po; assay type: ADME, organism-based, Macaca fascicularis; parameters: dose 100 mg/kg, route oral; details: plasma; outline: as §3
[32] = system: Salmonella typhimurium; test: Induction of mutagenicity in Salmonella Typhimurium TA 97a by mini-Ames assay; assay type: toxicity, organism-based; details: salmonella enterica subsp. enterica serovar typhimurium; outline: as §2
[33] = biological target: hERG (KCNH2) (Homo sapiens, UniProt Q12809); test: Inhibition of human ERG at 2 uM by voltage clamp assay
[34] = AUC in fed Sprague-Dawley rat at 100 mg/kg, po; assay type: ADME, organism-based; parameters: dose 100 mg/kg, route oral; details: plasma; outline: as §3
[35] = system: Cynomolgus monkey; test: Drug metabolism in cynomolgus monkey assessed as sulfate conjugate formation administered as single oral dose; assay type: ADME, organism-based, Macaca fascicularis; details: in vivo; outline: as §4
[36] = biological target: T3, Cytochrome P450 2C19; test: Inhibition of […] in human liver microsomes measured after compound pre-incubation; assay type: ADME
[37] = system: Rattus norvegicus; test: Toxicity in rat at 10 to 500 mg/kg measured up to 2 weeks; assay type: organism-based; parameters: dose 10-500 mg/kg; details: in vivo, 336 h
[38] = biological target: T6, Cytochrome P450 2D6; test: Inhibition of CYP2D6 in human liver microsomes measured after concurrent incubation; assay type: ADME; outline: as §1
[39] = Cmax in fed Sprague-Dawley rat at 100 mg/kg, po; assay type: ADME, organism-based; parameters: dose 100 mg/kg, route oral; details: in vivo; outline: as §3
[40] = biological target: T5, Cytochrome P450 3A4; test: Inhibition of CYP3A4 in human liver microsomes measured after concurrent incubation; assay type: ADME; outline: as §1

T6 sequence (P10635 whole entry): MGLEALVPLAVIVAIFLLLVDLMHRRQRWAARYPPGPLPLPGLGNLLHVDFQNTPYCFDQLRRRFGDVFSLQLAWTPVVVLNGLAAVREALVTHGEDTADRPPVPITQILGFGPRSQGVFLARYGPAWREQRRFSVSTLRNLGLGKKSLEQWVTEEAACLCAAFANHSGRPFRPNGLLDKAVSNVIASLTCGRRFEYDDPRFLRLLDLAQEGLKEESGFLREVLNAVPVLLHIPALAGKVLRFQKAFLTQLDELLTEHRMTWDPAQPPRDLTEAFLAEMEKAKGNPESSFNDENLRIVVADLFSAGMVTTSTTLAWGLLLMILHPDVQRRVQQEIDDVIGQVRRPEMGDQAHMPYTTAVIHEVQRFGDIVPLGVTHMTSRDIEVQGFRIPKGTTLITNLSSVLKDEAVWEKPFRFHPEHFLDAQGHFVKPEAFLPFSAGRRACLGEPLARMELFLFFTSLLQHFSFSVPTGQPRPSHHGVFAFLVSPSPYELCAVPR
T5 sequence (P08684 whole entry): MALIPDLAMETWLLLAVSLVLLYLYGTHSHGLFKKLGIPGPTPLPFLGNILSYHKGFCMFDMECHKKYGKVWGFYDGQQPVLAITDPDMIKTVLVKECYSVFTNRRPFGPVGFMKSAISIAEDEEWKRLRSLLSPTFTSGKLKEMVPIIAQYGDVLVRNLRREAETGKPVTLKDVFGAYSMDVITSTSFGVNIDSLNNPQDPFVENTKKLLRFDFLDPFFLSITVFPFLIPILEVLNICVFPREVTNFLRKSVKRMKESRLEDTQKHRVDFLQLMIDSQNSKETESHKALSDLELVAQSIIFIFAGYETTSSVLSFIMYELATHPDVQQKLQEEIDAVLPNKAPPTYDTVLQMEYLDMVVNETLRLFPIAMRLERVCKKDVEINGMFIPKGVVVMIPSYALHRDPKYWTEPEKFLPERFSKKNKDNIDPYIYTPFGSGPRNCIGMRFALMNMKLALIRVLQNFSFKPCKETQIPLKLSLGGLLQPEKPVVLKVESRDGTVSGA
T7 sequence (P11712 whole entry): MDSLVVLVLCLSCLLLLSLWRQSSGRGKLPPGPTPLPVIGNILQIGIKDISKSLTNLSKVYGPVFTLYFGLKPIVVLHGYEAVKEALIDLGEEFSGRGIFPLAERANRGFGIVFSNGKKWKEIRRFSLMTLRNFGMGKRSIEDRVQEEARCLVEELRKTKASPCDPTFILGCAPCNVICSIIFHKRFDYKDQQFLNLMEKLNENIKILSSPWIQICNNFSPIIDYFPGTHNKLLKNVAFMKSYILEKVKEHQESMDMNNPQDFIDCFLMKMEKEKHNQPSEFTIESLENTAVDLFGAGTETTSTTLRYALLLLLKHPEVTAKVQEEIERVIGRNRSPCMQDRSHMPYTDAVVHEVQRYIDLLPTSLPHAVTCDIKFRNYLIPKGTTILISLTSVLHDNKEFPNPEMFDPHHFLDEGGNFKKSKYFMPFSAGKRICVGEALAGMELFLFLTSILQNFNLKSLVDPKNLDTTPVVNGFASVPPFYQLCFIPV
T3 sequence (P33261 whole entry): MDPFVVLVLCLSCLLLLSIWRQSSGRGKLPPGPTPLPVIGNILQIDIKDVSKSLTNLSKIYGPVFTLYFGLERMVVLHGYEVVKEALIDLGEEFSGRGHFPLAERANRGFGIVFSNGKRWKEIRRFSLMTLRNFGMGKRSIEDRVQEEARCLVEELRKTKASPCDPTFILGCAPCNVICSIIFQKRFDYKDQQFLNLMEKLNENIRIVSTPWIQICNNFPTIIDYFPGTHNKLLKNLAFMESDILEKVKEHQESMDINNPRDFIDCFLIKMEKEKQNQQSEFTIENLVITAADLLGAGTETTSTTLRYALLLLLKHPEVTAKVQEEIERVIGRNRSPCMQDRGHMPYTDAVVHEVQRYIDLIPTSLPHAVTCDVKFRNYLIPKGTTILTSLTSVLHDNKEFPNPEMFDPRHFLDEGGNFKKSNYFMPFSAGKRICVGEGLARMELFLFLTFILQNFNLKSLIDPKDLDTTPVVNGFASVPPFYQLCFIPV
Sequence of hERG (KCNH2) (Q12809 whole entry): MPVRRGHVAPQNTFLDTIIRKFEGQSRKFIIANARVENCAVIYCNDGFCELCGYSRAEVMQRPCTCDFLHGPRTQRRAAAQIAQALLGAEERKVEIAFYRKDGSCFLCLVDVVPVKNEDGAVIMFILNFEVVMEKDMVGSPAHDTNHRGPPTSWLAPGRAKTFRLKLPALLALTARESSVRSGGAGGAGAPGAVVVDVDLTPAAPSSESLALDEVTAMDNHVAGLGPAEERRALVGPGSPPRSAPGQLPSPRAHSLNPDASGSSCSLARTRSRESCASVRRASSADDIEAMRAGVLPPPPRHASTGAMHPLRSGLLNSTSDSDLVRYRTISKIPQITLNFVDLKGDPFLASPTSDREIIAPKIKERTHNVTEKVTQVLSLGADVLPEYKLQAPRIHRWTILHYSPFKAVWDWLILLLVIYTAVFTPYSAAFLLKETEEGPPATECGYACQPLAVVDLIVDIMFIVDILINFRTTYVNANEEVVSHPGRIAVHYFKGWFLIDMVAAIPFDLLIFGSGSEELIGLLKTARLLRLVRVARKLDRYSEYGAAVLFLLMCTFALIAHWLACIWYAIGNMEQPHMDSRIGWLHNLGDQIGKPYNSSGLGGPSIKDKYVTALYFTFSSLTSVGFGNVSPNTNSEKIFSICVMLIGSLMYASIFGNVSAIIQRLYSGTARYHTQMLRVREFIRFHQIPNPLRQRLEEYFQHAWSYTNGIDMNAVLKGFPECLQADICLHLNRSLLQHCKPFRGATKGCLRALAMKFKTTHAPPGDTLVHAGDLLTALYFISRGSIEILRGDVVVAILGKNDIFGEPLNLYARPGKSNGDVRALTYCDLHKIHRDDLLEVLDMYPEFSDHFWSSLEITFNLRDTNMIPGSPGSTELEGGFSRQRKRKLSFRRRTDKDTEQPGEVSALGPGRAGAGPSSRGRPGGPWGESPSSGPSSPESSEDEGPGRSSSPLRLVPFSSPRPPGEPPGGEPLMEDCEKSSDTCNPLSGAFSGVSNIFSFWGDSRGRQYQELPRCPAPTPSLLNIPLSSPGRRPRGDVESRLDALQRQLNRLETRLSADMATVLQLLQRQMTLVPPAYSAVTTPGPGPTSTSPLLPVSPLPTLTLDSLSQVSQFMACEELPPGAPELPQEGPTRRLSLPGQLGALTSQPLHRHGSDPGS

Cc1cc2c(-c3ccc[nH]c3=O)c(C(=O)O)n(Cc3cc4cc(F)c(F)cc4nc3Cl)c2cc1F
EC50 [1]: 0.03 µM
IC50 [2]: 0.01 µM

Cc1cc2c(-c3ccc[nH]c3=O)c(C(=O)O)n(Cc3cc4ccccc4nc3Cl)c2cc1F
IC50 [3]: > 50 µM
IC50 [4]: 30 µM
Activity [5]: Non-toxic
IC50 [6]: > 50 µM
Cmax [7]: 65 µM
dose excreted [8]: 81%
AUC [9]: 9 µM·h
IC50 [10]: > 50 µM
IC50 [11]: > 50 µM
AUC [12]: 1090 µM·h
Cmax [13]: 21 µM
Activity [14]: Toxic
Cmax [15]: 0.9 µM
IC50 [16]: 21 µM
Cmax [17]: 1.3 µM
IC50 [18]: > 50 µM
AUC [19]: 176 µM·h
EC50 [1]: 0.003 µM
Stability [20]: Stable
Cmax [21]: 66 µM
IC50 [2]: 0.013 µM
AUC [22]: 15 µM·h
IC50 [23]: > 50 µM
IC50 [24]: > 50 µM
Activity [25]: Non-toxic
IC50 [26]: > 50 µM
Activity [27]: Non-toxic
AUC [28]: 1040 µM·h
Cmax [29]: 2 µM
IC50 [30]: > 50 µM
AUC [31]: 17 µM·h
Activity [32]: Non-toxic
inhibition at 2 µM [33]: 6%
AUC [34]: 375 µM·h
Stability [35]: Stable
IC50 [36]: > 50 µM
Activity [37]: Non-toxic
IC50 [38]: > 50 µM
Cmax [39]: 32 µM
IC50 [40]: > 50 µM
